According to paper PMC6445238 (Drug Design, Development and Therapy, 2019):

Legend:
Single ascending dose = format: in vivo, human
Outline: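 After a single oral dose, plasma was sampled predose and at 0.25–72 h, and urine was collected over 0–24 h. Samples were mixed with DMSO and a deuterated internal standard, extracted with methanol, diluted with 0.1% ammonium acetate, and run by UPLC-MS/MS using MRM at m/z 460.1→214.2. Analysis was non-compartmental: t1/2 = 0.693/λz, AUC by linear trapezoidal rule, BLQ values before Cmax set to zero.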

[1] = MAD study, safety and tolerability; format: in vivo, human; details: young, N=6
Outline: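 MAD cohorts were 6 active and 2 placebo healthy males, dosed once daily for 7 days, confined day −1 to day 8, with follow-up on day 14. Safety was monitored by vital signs, clinical labs, 12-lead ECG, physical exams, and AEs reported by subjects or observed by investigators. AEs were coded with MedDRA 19.1. Counts are given as subjects with AEs, % of the safety population. Placebo subjects were pooled.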

## Cc1nn(Cc2ccc(Br)cc2)c(C)c1NC(=O)CSc1ccccc1 [KM-819]
Single ascending dose; SAD
  variability (CV%) of AUCinf and Cmax: up to 55%
Single ascending dose; SAD, 10–400 mg
  dose proportionality of plasma exposure (AUC and Cmax) after a single dose: less than dose-proportional increase
Single ascending dose; SAD, all subjects
  24-hour recovery in urine (percent of dose): less than 1%
Single ascending dose; single 10 mg, young
  AUCinf, geometric mean (CV%): 594.2 (24.4) ng·h/mL
  AUClast, geometric mean (CV%): 583.4 (24.5) ng·h/mL
  CL/F, geometric mean (CV%): 16,830 (24.4) mL/h
  Cmax, geometric mean (CV%): 244.1 (31.4) ng/mL
  Tmax, median (min–max): 1.50 (0.50–2.00) h
  t1/2, geometric mean (CV%): 1.786 (28.3) h
  tlag, median (min–max): 0.00 (0.00–0.25) h
Single ascending dose; single 30 mg, young
  AUCinf, geometric mean (CV%): 1,731 (17.3) ng·h/mL
  AUClast, geometric mean (CV%): 1,705 (17.1) ng·h/mL
  CL/F, geometric mean (CV%): 17,340 (17.3) mL/h
  Cmax, geometric mean (CV%): 503.6 (28.0) ng/mL
  Tmax, median (min–max): 1.00 (0.50–2.00) h
  t1/2, geometric mean (CV%): 4.791 (25.0) h
  tlag, median (min–max): 0.00 (0.00–0.00) h
Single ascending dose; single 100 mg, young
  AUCinf, geometric mean (CV%): 4,872 (30.8) ng·h/mL
  AUClast, geometric mean (CV%): 4,306 (31.1) ng·h/mL
  CL/F, geometric mean (CV%): 20,530 (30.8) mL/h
  Cmax, geometric mean (CV%): 1,152 (36.7) ng/mL
  Tmax, median (min–max): 2.00 (1.00–4.00) h
  t1/2, geometric mean (CV%): 9.159 (41.2) h
  tlag, median (min–max): 0.00 (0.00–0.00) h
Single ascending dose; single 200 mg
  AUC higher in elderly than in young: 49%
  Cmax, elderly compared with young: similar
  t1/2 higher in elderly than in young: 17%
Single ascending dose; single 200 mg, elderly
  AUCinf, geometric mean (CV%): 10,970 (9.8) ng·h/mL
  AUClast, geometric mean (CV%): 10,840 (10.3) ng·h/mL
  CL/F, geometric mean (CV%): 18,230 (9.8) mL/h
  Cmax, geometric mean (CV%): 1,766 (26.0) ng/mL
  Tmax, median (min–max): 2.00 (1.0–4.00) h
  t1/2, geometric mean (CV%): 10.55 (28.5) h
  tlag, median (min–max): 0.00 (0.00–0.00) h
Single ascending dose; single 200 mg, young
  AUCinf, geometric mean (CV%): 7,338 (51.9) ng·h/mL
  AUClast, geometric mean (CV%): 7,637 (47.7) ng·h/mL
  CL/F, geometric mean (CV%): 27,260 (51.9) mL/h
  Cmax, geometric mean (CV%): 1,879 (55.3) ng/mL
  Tmax, median (min–max): 2.00 (1.00–4.00) h
  t1/2, geometric mean (CV%): 9.010 (71.6) h
  tlag, median (min–max): 0.00 (0.00–0.25) h
Single ascending dose; single 400 mg, young
  AUCinf, geometric mean (CV%): 12,640 (36.1) ng·h/mL
  AUClast, geometric mean (CV%): 12,210 (33.3) ng·h/mL
  CL/F, geometric mean (CV%): 31,650 (36.1) mL/h
  Cmax, geometric mean (CV%): 2,767 (43.4) ng/mL
  Tmax, median (min–max): 4.00 (2.00–4.00) h
  t1/2, geometric mean (CV%): 8.527 (63.2) h
  tlag, median (min–max): 0.00 (0.00–0.00) h
[1]; 30 mg QD 7 days
  Abdominal discomfort, number of subjects (%): 0
  Abdominal pain, number of subjects (%): 0
  Anxiety, number of subjects (%): 0
  Back pain, number of subjects (%): 0
  Diarrhea, number of subjects (%): 0
  Dizziness, number of subjects (%): 1 (16.7)
  Epistaxis, number of subjects (%): 0
  Erythema of eyelid, number of subjects (%): 0
  Erythema, number of subjects (%): 0
  Headache, number of subjects (%): 2 (33.3)
  Hyperbilirubinemia, number of subjects (%): 0
  Hyperhidrosis, number of subjects (%): 0
  Hypoesthesia, number of subjects (%): 0
  Insomnia, number of subjects (%): 0
  Muscle hemorrhage, number of subjects (%): 0
  Musculoskeletal stiffness, number of subjects (%): 0
  Nausea, number of subjects (%): 2 (33.3)
  Neck pain, number of subjects (%): 0
  Oropharyngeal pain, number of subjects (%): 0
  Subjects with any TEAEs, number of subjects (%): 2 (33.3)
  Vomiting, number of subjects (%): 2 (33.3)
[1]; 100 mg QD 7 days
  Abdominal discomfort, number of subjects (%): 0
  Abdominal pain, number of subjects (%): 0
  Anxiety, number of subjects (%): 0
  Back pain, number of subjects (%): 2 (33.3)
  Diarrhea, number of subjects (%): 0
  Dizziness, number of subjects (%): 1 (16.7)
  Epistaxis, number of subjects (%): 0
  Erythema of eyelid, number of subjects (%): 0
